This data set in a line: Toxicity liver stage against HepG2, at 10uM. The data set is classed as cell-based. On the set-up: test concentration 10 uM, cell line HepG2-A16-CD81EGFP. Conditions: human, HepG2-A16-CD81EGFP cells; read-out: INHIBITION
An outline of the steps:
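Uninfected HepG2-A16-CD81EGFP cells, 3 × 10^3 per well, 1536-well, plated on prespotted compound at 10 μM final, parasite-free screening media added to match infected plates; puromycin 10 μM positive, DMSO 0.5% negative; run in parallel with 48 h PbLuc assay at 37 °C, 5% CO2; viability by CellTiter-Glo luminescence, normalized to controls.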

SMILES strings stand for the structures.

`CN(C)Cc1cc(=O)n2c(n1)CN(Cc1ccco1)CCC2`: the cytotoxicity at 10 µM worked out at 7.07%. As for `O=C1CC(c2cccs2)Cc2nc(O)c(C(=O)N3CCCC3)cc21` (stereo unspecified), the cytotoxicity at 10 µM is -3.96%. The value for `CC(C)(C)OC(=O)N(CCNS(=O)(=O)N1CCOCC1)C1CC1` was -4.43%. For `Cc1cc2[nH]c(O)nc2cc1NCc1ccc(F)cc1`, the cytotoxicity at 10 µM turned out to be 16.1%.

Take `N#Cc1cccnc1N1CCN(C(=O)c2cccs2)CC1`: the cytotoxicity at 10 µM came to 10.4%. `COc1cccc(CC(=O)NCc2cnc(C)nc2C2CCCN2C)c1` (stereo unspecified): the cytotoxicity at 10 µM is -7.47%. Turning to `CC(C)c1noc(C(C)N2CCN(Cc3nnc(C4CC4)o3)CC2)n1` (stereo unspecified), the cytotoxicity at 10 µM was -11.9%. The value for `NC(=O)C1CN(Cc2c(O)ccc3oc4c(c23)CCCC4)CCO1` (stereo unspecified) was 4.48%; that for `CCc1nc2n(n1)CC(NCc1cc(OC)c3c(c1)OCO3)CC2` (stereo unspecified) was 4.23%; that for `CCC(C)(CCO)NC(=O)c1ccon1` (stereo unspecified) was 4.13%. `O=C1CC2(CCSC2)C(=O)N1Cc1ncc(-c2cccc(F)c2)o1` (stereo unspecified): the cytotoxicity at 10 µM turned out to be 10.3%. Turning to `Cn1cc(-c2nc(CN3CCc4c(ncn4C4CC4)C3)cs2)cn1`, the cytotoxicity at 10 µM was -17.6%. As to `Cc1cc(N2CCC(C(=O)N(C)C)CC2)nc(-c2ccncc2)n1`, the cytotoxicity at 10 µM was -17.1%. For the molecule `CCNc1cc2c(nn1)CCN(C(=O)c1cccc3c1OCO3)C2`, the cytotoxicity at 10 µM is -9.88%. With `CC(NC(=O)c1cccs1)C(=O)NS(=O)(=O)Cc1ccc(C#N)cc1` (stereo unspecified), the cytotoxicity at 10 µM was found to be 5.29%.

Consider `O=C(CN1C=Nc2ccccc2S1(=O)=O)NCCc1cccs1`, for which the cytotoxicity at 10 µM is -8.55%. Consider `CC(C)(NC(=O)Nc1cnn(CC2CCCO2)c1)c1nccs1` (stereo unspecified), for which the cytotoxicity at 10 µM is -2.64%.

For the molecule `C[C@@H]1CN(S(=O)(=O)N2CCOCC2)C[C@@]1(O)C1CC1`, the cytotoxicity at 10 µM was 5.91%. As for `CCC(C(=O)NC)N(c1cccc(C)c1)S(C)(=O)=O` (stereo unspecified), the figure is -11.8%; as for `Cc1ccc(NS(=O)(=O)c2cc3c(c(C(=O)O)c2)OCCO3)cc1F`, -5.77%.

As for `CC(=O)Nc1ncc(S(=O)(=O)Nc2ccc(F)cc2)s1`, the cytotoxicity at 10 µM amounted to 0.976%. As for `O=C(c1ccccn1)N1CCC2(COc3ncccc3S(=O)(=O)N2)C1` (stereo unspecified), the figure is 8.96%. The value for `Cc1ccc([C@@H]2CN(S(=O)(=O)N3CCC(C)CC3)C[C@H]2N(C)C)cc1` was -3.59%. Turning to `O=C(CCS(=O)(=O)c1ccccc1)NCCCn1cccn1`, the cytotoxicity at 10 µM is 12%. For `Cc1nc(N2CCCC2)nc2c1CCN(C(=O)C1CCCC1)CC2`, the cytotoxicity at 10 µM is -0.265%.

For `CS(=O)(=O)NCc1cn2c(n1)CN(Cc1ccoc1)CC2`, the cytotoxicity at 10 µM was 7.92%. For `CCN(CC)S(=O)(=O)NC1CCCc2nc(-c3ccccc3)ncc21` (stereo unspecified), the cytotoxicity at 10 µM was found to be 17.2%. As for `CC(=O)N1CCC(c2cnc(NC3CCOCC3)cn2)CC1`, the figure is -3.73%.

On to `CSC1(CNC(=O)NC(C)c2ccc(F)c(F)c2)CCOCC1` (stereo unspecified), for which the cytotoxicity at 10 µM was determined as 1.71%. Consider `Cc1noc2ncnc(NC(CC(C)(C)C)c3cccnc3)c12` (stereo unspecified), for which the cytotoxicity at 10 µM was determined as 1.41%. Consider `Cc1nnc2n1CCN(C(=O)c1cc(Br)c[nH]1)C2`, for which the cytotoxicity at 10 µM is -10.7%. Regarding `CCn1cnnc1CNC(=O)N1CCC(O)CC1`, the cytotoxicity at 10 µM was -4.86%.

With `CC(C)CC(NC(=O)c1ccc[nH]1)C(=O)N1CCC(CO)CC1` (stereo unspecified), the cytotoxicity at 10 µM was found to be 6.74%. On to `O=C(c1ccc(F)cc1)N1CCN2C[C@H](OCc3cccnc3)C[C@H]2C1`, for which the cytotoxicity at 10 µM is -85.1%. Take `CO[C@@H]1CCN(c2ncc(F)cn2)[C@@H]2CN(Cc3cccnc3)C[C@@H]21`: the cytotoxicity at 10 µM was 11.8%. Consider `Cc1cnc(C(=O)N2CCC3(CCN3Cc3ccc(F)cc3)C2)cn1` (stereo unspecified), for which the cytotoxicity at 10 µM is -104%. The value for `Cc1cc(C)n(C2CCCN(C(=O)c3c[nH]c(=O)c(Cl)c3)C2)n1` (stereo unspecified) was -5.03%; that for `CC(CNCc1ccncc1)Oc1ccccn1` (stereo unspecified) was -1.71%; that for `COc1ccc(C2CC(=O)NCc3nc(N(C)C)sc32)c(O)c1` (stereo unspecified) was 3.3%. Consider `Cn1ccnc1C(=O)N1CCC(Cn2cc(-c3ccsc3)nn2)CC1`, for which the cytotoxicity at 10 µM was -6.46%. In the case of `Cn1cc(CN2CC[C@H]3OCC[C@@H](C(=O)NCc4ccco4)[C@@H]3C2)cn1`, the cytotoxicity at 10 µM was 6.79%.

Turning to `CCn1cc2c(n1)CN(S(=O)(=O)Cc1ccccc1)CC2COC` (stereo unspecified), the cytotoxicity at 10 µM is 10.6%.

For the molecule `Cc1nn(C)c(C)c1C1CCCN1Cc1nc2ccccc2o1` (stereo unspecified), the cytotoxicity at 10 µM is -20.6%. Turning to `CC(=O)N1CCN(C(=O)CN(C)c2ccc(Cl)cn2)CC1`, the cytotoxicity at 10 µM amounted to 1.79%.

Take `CCc1cc(CNC(=O)NCc2ccc(N3CCCCC3)cc2)on1`: the cytotoxicity at 10 µM is 1.27%. Take `O=C(CN1CCS(=O)(=O)CC1)NC1CCCOc2ccccc21` (stereo unspecified): the cytotoxicity at 10 µM was 4.81%. On to `CN(C)C(=O)N1CCc2c(CNc3ncccn3)cncc2C1`, for which the cytotoxicity at 10 µM was -3.55%.

On to `CCS(=O)(=O)CCNC(=O)c1ccc(-c2ccc(C)cc2)cc1F`, for which the cytotoxicity at 10 µM was -14.2%. For the molecule `O=C(c1cccnc1-n1cncn1)N1CCN(CC2CC2)CC1`, the cytotoxicity at 10 µM was -10.9%.

Take `CN1CCc2c(CNC(=O)c3nccn3C)cncc2C1`: the cytotoxicity at 10 µM is -95.7%.

`O=C(Cc1ccccc1)N1Cc2nccn2CC(CN2CCCC2)C1` (stereo unspecified): the cytotoxicity at 10 µM is -101%. As for `CNC(=O)c1cccc(NCC(=O)Nc2cc(C)nn2C)c1C`, the figure is -1.49%; as for `CC(C)(O)CN1CCN(C(=O)c2sccc2C2CC2)CC1`, 5.37%. Turning to `N#Cc1cccc(N2CC3(CCN(C(=O)c4ccncc4)C3)CC2=O)c1` (stereo unspecified), the cytotoxicity at 10 µM is -1.75%. The value for `O=C(NCC1CC1)C1CSCN1S(=O)(=O)c1ccccc1` (stereo unspecified) was -4.43%; that for `CCCN(C(=O)c1cc2c([nH]c1=O)CCCC2=O)C1CCCCC1` was -0.708%; that for `Cc1oncc1C(=O)N1CC2CC1(C(=O)N1CCCC1)C2` was 4.91%. Take `CC1c2ccsc2CCN1Cc1cc2c(cc1O)OCO2` (stereo unspecified): the cytotoxicity at 10 µM was 11.7%. The value for `CN(C)C(=O)c1c[nH]nc1C1CCN(S(=O)(=O)c2ccc(Cl)cc2)CC1` was -4.9%; that for `CCCN1CCCn2nc(CNC(=O)CC(C)n3ccnc3C)cc2C1` (stereo unspecified) was -9.4%; that for `O=C(c1ccncc1)N1CCCn2nnc(Cn3cccn3)c2C1` was 6.01%. As for `COCc1nc(C(=O)NS(=O)(=O)c2ccc(C)c(C)c2)cs1`, the figure is -8%; as for `CN(Cc1ccon1)C(=O)C1CC(=O)N(Cc2cccnc2)C1` (stereo unspecified), -3.83%; as for `Cc1noc(C2CCCN(C(=O)c3ccc(Cl)cc3F)C2)n1` (stereo unspecified), -25.3%. The value for `CC1(NC(=O)Cc2csc(-c3cccc(Cl)c3)n2)CCS(=O)(=O)C1` (stereo unspecified) was -3.61%. As to `CCCS(=O)(=O)N1CCC2(CC(=O)N(c3cnn(C)c3)C2)C1` (stereo unspecified), the cytotoxicity at 10 µM was determined as 4.59%. Take `CS(=O)(=O)N1CCC(n2nnn(-c3ccccc3)c2=O)CC1`: the cytotoxicity at 10 µM was 2.58%. As for `CN1CCN(C(=O)c2cnn(-c3ccccc3Cl)c2)CC1`, the figure is -5.51%; as for `Cc1ccc2cccc(C(=O)NCC3CCN(C(C)C)C3)c2n1` (stereo unspecified), -9.97%; as for `CCC(CO)NCc1ccc(-c2ccc(F)c(Cl)c2)o1` (stereo unspecified), 5.24%.

On to `COC(=O)CC(NC(=O)c1ccccc1OC)c1cccs1` (stereo unspecified), for which the cytotoxicity at 10 µM was 0.35%.

For the origin of these results see ChEMBL document CHEMBL4513216, “Probing the Open Global Health Chemical Diversity Library for Multistage-Active Starting Points for Next-Generation Antimalarials” (ACS Infect Dis, 2020).
